Results on 96 compounds are retold here after ChEMBL document CHEMBL4513216, “Probing the Open Global Health Chemical Diversity Library for Multistage-Active Starting Points for Next-Generation Antimalarials” (ACS Infect Dis, 2020).

The data set in a line: Toxicity liver stage against HepG2, at 10uM. Format: cell-based. Also noted: test concentration 10 uM, cell line HepG2-A16-CD81EGFP. The following applies: human, HepG2-A16-CD81EGFP cells; read-out: INHIBITION
Put shortly: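 Uninfected HepG2-A16-CD81EGFP cells, 3 × 10^3 per well, 1536-well, plated on prespotted compound at 10 μM final, parasite-free screening media added to match infected plates; puromycin 10 μM positive, DMSO 0.5% negative; run in parallel with 48 h PbLuc assay at 37 °C, 5% CO2; viability by CellTiter-Glo luminescence, normalized to controls.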

On to `Cc1cc(NC2CCC(=O)N(C)C2)n2nccc2n1` (stereo unspecified), for which the cytotoxicity at 10 µM was -0.714%.
As to `CCN(Cc1cnn(CC)c1)C(=O)Cn1c(=O)c(C)nc2ccccc21`, the cytotoxicity at 10 µM was 0.791%.
In the case of `CN(CC1COc2ccccc2O1)C(=O)C1=NN(C)C(=O)CC1` (stereo unspecified), the cytotoxicity at 10 µM was -52.2%.
On to `COCC(c1cccc(C(F)(F)F)c1)N(C)C(=O)c1cc(C)no1` (stereo unspecified), for which the cytotoxicity at 10 µM came out at 0.0161%.
As for `Cc1ccc(CNc2cc(N3CCCC3CO)ncn2)s1` (stereo unspecified), the figure is -2.9%; as for `CCOCCCNC(=O)C1(C)CCC(=O)N1c1ccccc1F` (stereo unspecified), -4.42%; as for `COCCC1COC2(CCN(C(=O)CC3CCCC3)CC2)C1` (stereo unspecified), -2.46%.
As for `COc1ccc(-n2nnc(C(=O)NCC3CCCCC3)n2)cc1`, the figure is 1.01%; as for `O=C(c1ccco1)N1CC[C@H]2[C@H]1CCN2S(=O)(=O)C1CC1`, 9.22%.
Consider `O=S(=O)(c1ccccc1)N1CCCN(CCCn2ccnc2)CC1`, for which the cytotoxicity at 10 µM was -9.17%.
Take `CC1CCN(C(=O)c2ccn(COc3ccc(F)cc3)n2)CC1`: the cytotoxicity at 10 µM was -9.38%.
In the case of `CNC(=O)[C@H]1C[C@@H]2CN(C(=O)c3cccnc3)C[C@@H]2N1S(C)(=O)=O`, the cytotoxicity at 10 µM is -4.12%.
For `CC(NC(=O)c1cc(N2CCNC2=O)ccc1F)c1ccc(F)cc1` (stereo unspecified), the cytotoxicity at 10 µM was determined as 5.89%.
Regarding `CN(C)C(=O)C1CCC2(CCN(Cc3ccc4ccccc4n3)CC2)O1` (stereo unspecified), the cytotoxicity at 10 µM came to 5.09%.
Consider `CC(C)c1cc(NC(=O)CN2CCC(N3CCCCC3)CC2)on1`, for which the cytotoxicity at 10 µM is -9.68%.
Take `Cc1nnc(CN(C)C(=O)C(CC(C)C)N2CCCCC2=O)n1C` (stereo unspecified): the cytotoxicity at 10 µM was -1.88%.
In the case of `O=C(NCC(O)c1cccc(F)c1)C1CCN(C(=O)C2CCC2)CC1` (stereo unspecified) it was 4.43%.
With `COc1cc2c(cc1CN1C[C@@H](CN3CCOCC3)[C@@H](CO)C1)CCC2`, the cytotoxicity at 10 µM is -2.37%.
With `O=C(O)c1ccc(N2CCC(Oc3cccc(F)c3)CC2)nc1`, the cytotoxicity at 10 µM is -60.7%.
In the case of `Cn1ccc(C(=O)N2CCCCC2c2cc(CCO)[nH]n2)n1` (stereo unspecified), the cytotoxicity at 10 µM is -0.01%.
In the case of `CC(CN1CCOCC1)NC(=O)NCc1ccoc1` (stereo unspecified) it was -5.52%; in that of `CS(=O)(=O)N[C@@H]1COC[C@@H]2CN(Cc3ccoc3)C[C@@H]21`, -4.85%.
As for `O=C(NC1CC1)c1ccnc(N2CCOC(c3ccc(Cl)cc3)C2)c1` (stereo unspecified), the figure is 4.44%.
For `COCCN(Cc1sccc1C)Cc1nccn1CCOC`, the cytotoxicity at 10 µM worked out at 2.33%.
Consider `Cc1nc(C2CCCN(C(=O)c3cccc4c3OCO4)C2)sc1C` (stereo unspecified), for which the cytotoxicity at 10 µM was -8.72%.
For the compound `N#Cc1ccc(CNC(=O)NC2CCN(CC(F)(F)F)C2)cc1` (stereo unspecified), the cytotoxicity at 10 µM came to 7.06%.
`Cc1ncsc1C(=O)NCc1cccs1`: the cytotoxicity at 10 µM was -1.89%.
On to `Cc1nn(C)c(C)c1C1CCCN1Cc1noc(C2CC2)n1` (stereo unspecified), for which the cytotoxicity at 10 µM is -6.95%.
On to `Cc1c(C(=O)NCC(F)(F)F)nnn1-c1ccccc1Cl`, for which the cytotoxicity at 10 µM turned out to be 2.37%.
In the case of `CN1CCC2(CC1)CN(Cc1ccc(C3CCCCO3)o1)CCCN2C` (stereo unspecified), the cytotoxicity at 10 µM is -5.35%.
Regarding `O=C([C@@H]1CCO[C@@H]2CCN(CC3CCOCC3)C[C@H]21)N1CCCC1`, the cytotoxicity at 10 µM was -114%.
For the compound `COCC(O)CN1CC(C)(C)CN(C(=O)CCc2ccccc2)CC1=O` (stereo unspecified), the cytotoxicity at 10 µM is -1.83%.
In the case of `CCC(Nc1cccc(Oc2ccc(C#N)cc2)c1)C(N)=O` (stereo unspecified) it was 38%; in that of `COCC(C)NC(=O)c1cncc(Br)c1` (stereo unspecified), 3.73%.
In the case of `O=C1CSc2ccccc2N1CC(=O)N1CCCCC1c1nccs1` (stereo unspecified) it was 14.4%; in that of `CCS(=O)(=O)N1CCO[C@H]2[C@H](OCCCn3cccn3)CC[C@@H]21`, -5.04%; in that of `CN(C)CCN1CCC2(CC1)CN(c1cccnc1)C(=O)CO2`, 1.7%.
For `Fc1cccc(CN2CCC(c3noc(-c4cnccn4)n3)CC2)c1F`, the cytotoxicity at 10 µM is -1.37%.
As for `Cc1csc(CNC(=O)CCCc2cccs2)n1`, the figure is -47.1%; as for `Cn1cc(CN2CCCC3(CCN(c4nncs4)C3)C2)cn1` (stereo unspecified), 5.41%; as for `CCn1c(C)cc(C(=O)N2CCCC(C(=O)c3nccn3C)C2)c1C` (stereo unspecified), 6.27%.
As for `NC(=O)C(NC1CCN(CC2CCCCC2)CC1)c1ccc(F)cc1` (stereo unspecified), the cytotoxicity at 10 µM was -5.14%.
Take `CCSc1nc(N)c(NC(=O)c2ccc(OC)c(OC)c2)c(=O)[nH]1`: the cytotoxicity at 10 µM is -6.24%.
Take `CC(C)C(=O)N1CCCC1C(=O)Nc1cc(C(F)(F)F)ccc1F` (stereo unspecified): the cytotoxicity at 10 µM was -0.359%.
With `O=C(NCCc1cccnc1)Nc1cc(C(F)(F)F)c[nH]c1=O`, the cytotoxicity at 10 µM is -12.2%.
On to `COCC1(NC(=O)Nc2nc(C)ns2)CCCC1`, for which the cytotoxicity at 10 µM worked out at 0.512%.
As to `CC(c1nc(C2CC2)no1)N1CCN(Cc2ccccc2)CC1` (stereo unspecified), the cytotoxicity at 10 µM is -5%.
In the case of `Cc1cc(C(C)NC(=O)CCN2C(=O)c3ccccc3C2=O)c(C)o1` (stereo unspecified) it was -7.82%; in that of `CCC(=O)NCC(c1ccc(SC)cc1)N1CCc2sccc2C1` (stereo unspecified), 4.05%; in that of `O=C(c1ccnn1COc1ccc(Cl)cc1)N1CCCC1`, -2.34%.
With `O=C1CCC2(CCCN(C(=O)c3cnccn3)CC2)N1` (stereo unspecified), the cytotoxicity at 10 µM was -2.66%.
As for `COc1ccc(-c2nnc(SC(C)C(N)=O)[nH]2)c(OC)c1` (stereo unspecified), the figure is -15%.
Take `COCc1ccccc1CNc1nnc(C)c(C)c1C#N`: the cytotoxicity at 10 µM is -2.48%.
As for `COc1ccc(C(=O)N(C)Cc2cccc(C#N)c2)c(OC)c1OC`, the cytotoxicity at 10 µM was -17.1%.
`O=C(O)CN1CCC(c2ccccc2)C1` (stereo unspecified): the cytotoxicity at 10 µM is 1.67%.
In the case of `Cc1cccc(NC(=O)c2[nH]nc(C(C)C)c2Br)n1`, the cytotoxicity at 10 µM was -2.95%.
As for `Cc1c(C2CCCN(C(=O)c3cccnc3)C2)n2c(nc1=O)CCC2` (stereo unspecified), the figure is -17.1%; as for `Cc1ccsc1-c1cccc(-c2ccn(CC3CCNC3)n2)c1` (stereo unspecified), -0.288%; as for `CCn1c(CN(C)C)nnc1C1CCN(Cc2cccc(OC)c2)CC1`, -13.6%.
As for `CC(=O)NCc1noc2c1CN(Cc1cccs1)CC2`, the figure is -5.18%.
For the compound `CCCC(=O)N1CCC([C@@H]2C[C@H](C(F)(F)F)n3nc(C)cc3N2)CC1`, the cytotoxicity at 10 µM is -16.1%.
As for `CCCC(=O)Nc1sc(C(=O)OCC)c(C)c1C#N`, the figure is 8.29%; as for `COc1cc(CNCC2CN(C3CC3)CCO2)cc(OC)c1` (stereo unspecified), -24.3%.
For `O=C(COCCOc1ccccc1)NC1CCN(C(=O)C2CC2)CC1`, the cytotoxicity at 10 µM is -7.67%.
As for `Cc1cccc(OC2CCN(Cc3ncc[nH]3)CC2)c1`, the figure is -7.15%.
On to `CC(C)C1SCC(=O)Nc2c1c(O)nn2C1CCCC1` (stereo unspecified), for which the cytotoxicity at 10 µM worked out at 1.4%.
For `CC(=O)c1cccc(S(=O)(=O)NCC(C)(O)c2cccs2)c1` (stereo unspecified), the cytotoxicity at 10 µM is -17%.
In the case of `CCc1ccc(O)c(C(=O)N2CCN(CC(=O)N(C)C)CC2)c1` it was 2.8%; in that of `CCCc1cc(C(=O)N2CCC3(CCCN(CCOC)C3=O)C2)cs1` (stereo unspecified), -167%; in that of `Cc1ccc(N2CC[C@@H]3[C@@H]2CCN3C(=O)Cc2ccccc2)nn1`, -93.1%.
Regarding `CC(C)N1CCC(C(=O)N(C)CC(=O)c2ccc(O)cc2)CC1`, the cytotoxicity at 10 µM is -4.33%.
As for `O=C(NCc1ccco1)[C@@]12CCO[C@@H]1CCN(Cc1nccs1)C2`, the figure is 14.6%; as for `C=C(C)CN1CCN(Cc2cnc(OC)nc2)CC1`, 5.16%; as for `Fc1cccc(OC2CCN(CCn3cc4ccccc4n3)CC2)c1`, 8.33%.
As to `CCS(=O)(=O)N1C[C@H](c2nc(C)no2)C[C@H]2OCC[C@H]21`, the cytotoxicity at 10 µM is -119%.
Consider `Cc1noc(C)c1CN1C[C@H](OCC(=O)N(C)C)[C@H]2COC[C@H]21`, for which the cytotoxicity at 10 µM was found to be 7.61%.
As for `CS(=O)(=O)c1nccn1Cc1ccc(OC(F)F)cc1`, the figure is -0.627%; as for `O=C([C@H]1COC[C@H]2CN(Cc3ccco3)C[C@H]21)N1CCCO1`, -8.79%; as for `C[C@H](NC(=O)N1CCC(Cc2ccccc2)CC1)C(=O)O`, -1.65%.
In the case of `CCN(C(c1cccnc1)c1ccc2c(c1)CCO2)S(C)(=O)=O` (stereo unspecified) it was -8.28%.
As for `Cc1csc(C2(NC(=O)CCc3ccncc3)CCCC2)n1`, the figure is -12.1%.
Turning to `Cc1cnc(NC(=O)NCCOc2ncccc2Cl)s1`, the cytotoxicity at 10 µM was determined as 6.62%.
On to `CC(C)(C)c1noc(OCC(=O)NCC(F)(F)F)n1`, for which the cytotoxicity at 10 µM came out at 8.81%.
As to `Cc1cc(=O)n2nc(-c3cccs3)nc2n1CC(=O)NC(C)C`, the cytotoxicity at 10 µM worked out at 12.7%.
As for `C[C@H]1C[C@@H]2CCN(CC3CCOCC3)C[C@H]2O1`, the figure is 10.3%; as for `CN(C)CC1CN(Cc2ccsc2)Cc2nccn2C1` (stereo unspecified), 1.72%.
As for `O=C(Cc1ccccn1)N1CCN2C[C@H](OCCN3CCCC3)C[C@H]2C1`, the cytotoxicity at 10 µM is -77.2%.
In the case of `CN(C)Cc1cccc(C(=O)N2CCCC(n3cncn3)C2)c1` (stereo unspecified) it was -5.87%.
Turning to `Cc1cc2n(n1)CC(CNCc1ccccc1Cn1cccn1)CN2` (stereo unspecified), the cytotoxicity at 10 µM is -13.3%.
As to `Cc1nc(N(C)C)cc(C2(C)CCCNC2)n1` (stereo unspecified), the cytotoxicity at 10 µM was 2.05%.
In the case of `Cc1nc(C(C)(C)NC(=O)Nc2cccc(C#N)c2)no1`, the cytotoxicity at 10 µM is -7.79%.
Consider `COCC(=O)N1CCN(CCn2cccn2)c2nc(C)ccc2C1`, for which the cytotoxicity at 10 µM amounted to 10.5%.
For the compound `CCc1noc(C2CCN(C(=O)CCn3nc(C)cc3C)CC2)n1`, the cytotoxicity at 10 µM is -9.52%.
In the case of `Cc1cc(N2CCN(Cc3cn(C)nc3C)CC2)cc(C2CCCN2)n1` (stereo unspecified) it was 0.525%.
In the case of `Cc1occc1C(=O)N1CCn2cnc(COCC3CC3)c2C1` it was -6.4%.
In the case of `Cc1cc(N2CCOCC2)ccc1NC(C)c1nc(C(C)(C)C)no1` (stereo unspecified) it was -12.7%.
